# Bioassay records as filed in PubChem.
# Hits are enriched below; roughly 2.5% of the tested compounds scored in any of these assays.
# H9c2 TAG inh: reduces triacylglycerol accumulation in H9c2 cells | 0.66% of 230,000 active | AID 651582 | inhibition, % at 12.5 µM | Nile Red lipid (TAG) fluorescence; cells loaded with 200 µM oleic acid;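 active = pattern-corrected inhibition of lipid staining of at least 50% with the nuclear-stain viability signal not falling by more than 50%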;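 also: 0% = DMSO wells and 100% = triacsin C control wells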
# SR-BI uptake up: enhances SR-BI lipid uptake from DiI-HDL; 0.096% of 320,000 active; activation, % at 12.5 µM; CHO ldlA[mSR-BI] cells, DiI-HDL uptake fluorescence, 3 h; 100 = double the neutral-control signal; AID 504775;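 active = mean replicate activation of at least 60% and every replicate at or above 60%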;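 also: 0% = median plate neutral-control signal and 100% = twice that signal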
#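 System: LDL receptor-deficient CHO ldlA cells overexpressing murine SR-BI | Timing: 3 h uptake period with compound, 37 °C | Medium: HEPES-buffered (25 mM, pH 7.4) F12 plus 0.5% BSA | Dosing: Single-point compound dose | Signal: Bottom-read fluorescence, 550/595 nm | Read-out: Retained DiI signal reflecting DiI-HDL uptake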
# Vif imaging: inhibitors of HIV Vif | inhibition, % at 7.49 µM | 0.35% of 340,000 active | HEK293T cells, Vif self-association by quenched fluorescence, imaging, 24 h | AID 602346; in the data active = inhibition above about 50%, passing the limit was not always enough
# SR-BI DiI inh: mouse SR-BI HDL lipid transfer inhibition; ldlA[mSR-BI] CHO cells, DiI-HDL uptake fluorescence, 3 h; inhibition, % at 12.5 µM; 0.96% of 320,000 active;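 active = mean replicate inhibition of at least 70% and a set share of replicates each scoring 70 or more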;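 also: 0% = median of neutral control wells and 100% = median of positive control wells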
# Target sequence (Q61009 whole entry, looked up): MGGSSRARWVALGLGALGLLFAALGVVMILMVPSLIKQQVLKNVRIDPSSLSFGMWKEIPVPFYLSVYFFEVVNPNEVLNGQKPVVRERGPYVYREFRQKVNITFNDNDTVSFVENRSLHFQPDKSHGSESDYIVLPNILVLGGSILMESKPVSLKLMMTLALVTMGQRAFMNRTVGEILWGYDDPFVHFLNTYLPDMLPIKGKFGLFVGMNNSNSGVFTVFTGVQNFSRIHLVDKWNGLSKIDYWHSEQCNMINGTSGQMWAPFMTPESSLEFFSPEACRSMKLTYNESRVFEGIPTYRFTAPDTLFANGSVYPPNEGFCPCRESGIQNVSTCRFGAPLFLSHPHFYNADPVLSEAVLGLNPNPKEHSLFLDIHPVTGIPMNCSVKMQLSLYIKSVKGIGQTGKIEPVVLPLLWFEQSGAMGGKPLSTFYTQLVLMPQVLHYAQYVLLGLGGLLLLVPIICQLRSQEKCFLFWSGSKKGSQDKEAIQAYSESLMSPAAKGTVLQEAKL
# SMARCA2 activ: SMARCA2 function activation, primary screen; 1% of 370,000 active; activation, % at 9.1 µM; MG213 cells, MMTV-luciferase reporter, dexamethasone, overnight; in the data active = activation above about 7.8%;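 also: 0% = vehicle wells and 100% = reference activator wells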
# Active calls of the source: *; ? = inconclusive; nt = no result shown.
SMILES,H9c2 TAG inh,SR-BI uptake up,Vif imaging,SR-BI DiI inh,SMARCA2 activ
Cc1cc(-c2cc(-c3ccccc3)on2)nc(NC2CCCC2)n1,-3,-81,-4,81*,0
O=C(N/N=C/c1cc(Br)c(O)c(Br)c1O)c1ccc2c(c1)OCCO2,nt,-30,6,30,-2
COc1ccccc1Nc1nc(-c2sc(NC(=O)c3ccccc3)nc2C)cs1,1,-59,3,59,2
Cc1cccc2sc(NNC(=O)c3ccc(S(=O)(=O)N4CCc5ccccc5C4)cc3)nc12,15,-125,13,125*,-3
CC(C)(C)NC(=S)NNC(=O)c1ccncc1,nt,185*,nt,-185,-2
Cc1cc(/C=N/n2c(COc3ccccc3)nc3ccccc3c2=O)c(O)c([N+](=O)[O-])c1,4,-130,2,130*,0
C=CCN1[C@@H](CC(C)C)COc2cccc(NCCCN3CCOCC3)c2S1(=O)=O,nt,nt,nt,nt,-4
COc1ccccc1NC(=O)Nc1nc(CC(=O)N2CCN(c3ccccc3)CC2)cs1,1,-71,-11,?,-2
Cc1nc(N2CCC(C)CC2)c2c(C)c(C(=O)Nc3ccc(C)c(F)c3)sc2n1,nt,-87,2,87*,1
Cc1ccc(S(=O)(=O)Nc2c(C)nc3nc(C)[nH]n3c2=O)c(C)c1,nt,nt,64*,nt,-4
O=c1[nH]c(CSc2ccccn2)nc2c1oc1ccccc12,-4,12,-2,-12,7.8*
O=C(COc1ccccc1/C=C1\SC(=O)NC1=O)Nc1ccccc1,5,-3,nt,3,-3
Cc1cccc(-c2nc(C#N)c(N3CCC(C)CC3)o2)c1,nt,18,4,-18,2
COc1ccc(NC(=O)COc2ccc(C)cc2)c([N+](=O)[O-])c1,nt,nt,nt,nt,5
Cc1ccc(NS(=O)(=O)c2cc([N+](=O)[O-])ccc2NNC(=S)Nc2cccc(Cl)c2)c(C)c1,-20,-95,-15,95*,nt
CN(C)c1nc(SCCOC(=O)c2ccccc2)nc(N(C)C)n1,-44,3,-17,-3,-2
CCCCCCOC(=O)C(C#N)c1nc2ccccc2nc1N1CCOCC1 (stereo unspecified),nt,33,182*,-33,-2
COc1ccc(O)c(/C=N/NC(=O)c2ccc(OCc3cccc(Br)c3)cc2)c1,4,-129,1,129*,-2
COc1cc(C(=S)N2CCOCC2)ccc1OC(=O)c1ccccc1[N+](=O)[O-],nt,-24,-3,24,-1
NC(=S)NN=C1CCC2(CCCCC2)CC1,-5,-85,13,85*,-6
COc1ccc(OC)c(Nc2nc(-c3sc(NC(=O)C(C)(C)C)nc3C)cs2)c1,31,-81,-1,81*,-1
CCOC(=O)c1c(C)[nH]c(C(=O)OCc2csc(CC(=O)Nc3ccccc3C)n2)c1C,-10,-81,-10,81*,0
COc1ccc(C(=O)c2ccc(N3CCOCC3)c([N+](=O)[O-])c2)cc1,-3,-80,1,80*,-4
Cc1ccccc1C(=O)N[C@@H](Cc1cccnc1)C(=O)N1CCC[C@H]1C(=O)NC1CCCC1,nt,nt,nt,nt,-3
Cc1cccc(NC(=O)c2ccc3c(c2)CCN3S(C)(=O)=O)c1,20,-39,-1,39,3
SMILES,H9c2 TAG inh,SR-BI uptake up,Vif imaging,SR-BI DiI inh,SMARCA2 activ
CC(=O)Nc1ccc(S(=O)(=O)N2c3ccccc3C(C)=CC2(C)C)cc1,28,8,81*,-8,1
COCCN1Cc2cc(C(=O)OC)c3c(c2C1=O)c1cc(F)ccc1n3S(=O)(=O)c1cccc(C)c1,nt,nt,nt,nt,1
CCCCOc1ccc(C(=O)N2CCN(CC(=O)Nc3ccc(C)cc3)CC2)cc1OC,nt,-78,2,78*,-1
Cc1ccc(C)c(N2CCN(C(=O)CCS(=O)(=O)c3ccc4c(c3)CCN4C(=O)C3CC3)CC2)c1,nt,-5,1,5,7.9*
O=C(COC(=O)Cc1ccccc1[N+](=O)[O-])NCc1ccccc1Cl,-8,14,-3,-14,1
CC1=C/C(=N\OS(=O)(=O)c2ccccc2)C(C(C)C)=CC1=O,nt,-83,10,83*,nt
CSc1sccc1/C=C(/C#N)C(=O)c1ccco1,nt,9,151*,-9,-2
Cc1ccc(Nc2nc(N)nc(CCl)n2)c(C)c1,80*,nt,-1,nt,-12
CCOc1ccccc1/C=C/c1onc(C)c1S(=O)(=O)N1CCC(C(=O)N(CC)CC)CC1,nt,-71,-2,71*,0
CCCCCCCCCCCCCCCC[N+](C)(C)CC,9,13,-3,-13,-11
CC(C)CNC(=O)c1cc2nc3c(c(C(F)(F)F)n2n1)CCc1ccccc1-3,1,-78,4,78*,-3
CC(C)CNC(=O)OCc1cn(Cc2ccc(F)c(F)c2)nn1,nt,nt,nt,nt,1
COc1ccc(C[C@H]2CN3C(=NC[C@@H]3C(C)C)N2CCNC(=O)c2ccc(C)c(Br)c2)cc1,nt,-1,nt,1,nt
COC(=O)C1=C(C)N(Cc2ccc(C(F)(F)F)cc2)C(=NCc2ccc3c(c2)OCO3)NC1c1cccc(Cl)c1 (stereo unspecified),nt,nt,nt,nt,-4
CC1(C)CC2CC(C)(CN2Cc2cccc([N+](=O)[O-])c2)C1 (stereo unspecified),-3,2,57*,-2,-3
CCSCc1nnc(SCC(=O)Nc2nccs2)n1CC,15,28,4,-28,1
CCN1C(=O)[C@H]2[C@@H](c3ccc(-c4ccc(OC)cc4)c(OC)c3)N[C@@](CC(C)C)(C(=O)OC)[C@H]2C1=O,23,-35,-8,35,-1
COC(=O)C1=CN(c2ccc(F)cc2)C=C(C(=O)OC)C1c1ccc([N+](=O)[O-])cc1,-4,-61,-10,61,0
COC(=O)C1=C(C)N(Cc2ccccc2C(F)(F)F)C(=NCC2CC2)NC1CCc1ccccc1 (stereo unspecified),nt,nt,nt,nt,0
Cc1ccccc1Cn1cc(CN2[C@H](Cc3ccccc3)COc3cc(Br)ccc3S2(=O)=O)nn1,nt,nt,nt,nt,-4
Cc1cccc(C)c1-n1nnnc1C1c2ccccc2OCC(=O)N1Cc1ccc(F)cc1 (stereo unspecified),nt,nt,nt,nt,0
COc1cccc(CN(C)C(=O)c2ccc3c(=O)n4c(nc3c2)CCC4)c1,4,12,-16,-12,-1
CC(=O)c1cccc(N=Nc2c(-c3ccccc3)[nH]n(-c3ccccc3)c2=O)c1,nt,-100,-2,100*,-3
CN1CCN(C(=O)c2cccc(-c3cc(O)c4ncccc4c3)c2)CC1,nt,2,1,-10,-1
CCCN1C(=O)/C(=C\C=C2\N(CC)c3ccccc3C2(C)C)SC1=S,-251,-87,167*,87*,3
CCC1CCc2sc(C(=O)NCC3CCCO3)cc2C1 (stereo unspecified),-10,-25,-10,25,7.9*
CCCCCC(=O)N1C[C@@H](n2cc(C3CC3)nn2)[C@H](O)C[C@@H]1c1ccc(OC)cc1,7,nt,2,nt,-2
COc1ccc(Cl)cc1Nc1nc(-c2sc(NC(=O)C(C)(C)C)nc2C)cs1,7,-47,2,47,1
COc1ccc(OC)c(Cc2nnc(CCC(=O)N3CCCCC3)o2)c1,2,44,0,-44,1
